Assays:
[1] = melting temperature; fluorescence melt of hairpins on a sequencing array, two-state fit, raised by 9.35 °C to match UV melts; settings: sodium 0.088 M
How it was run: (§1)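 On a sequenced MiSeq flow cell, library hairpins with annealed Cy3 and quencher oligos were imaged for Cy3 fluorescence in 2.5 °C steps up to 60 °C, in 50 mM Na-HEPES pH 8.0, 25 mM NaCl. Normalisation used pre-quench Cy3 and control constructs. Bootstrapped two-state fits gave melting temperature and folding enthalpy, combined by inverse variance across four replicates and with fitted temperatures raised by 9.35 °C to match UV melts.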

[2] = folding enthalpy; higher = less favourable; fluorescence melt of hairpins on a sequencing array, two-state fit; settings: sodium 0.088 M
How it was run: as §1

| Sequence | Tm [1] [°C] | folding enthalpy [2] [kcal/mol] |
| --- | --- | --- |
| CGTCGCGGAAACGCACG (((.(((....)))))) | 50.5 | -19.4 |
| GCCCTCGAAAGAGCGGC ((((((....))).))) | 55.7 | -37.3 |
| GATCTGTGAGCAGATC ((((((....)))))) | 55 | -40 |
| GTCCTCGAAAGAGCCGAC ((((((....)))..))) | 26.7 | -12.4 |
| GCCCTTGGAAACGAGGGC (((((.(....).))))) | 57.5 | -41.4 |
| GCTCTGGGAAACCAGAGC (((((((....))))))) | 69 | -42.5 |
| GCACCCTCGAAAGAGTGC (((..(((....)))))) | 41.6 | -23.1 |
| GTTTGGTCGAAAGACAAC (((..(((....)))))) | 31.4 | -13.2 |
| GACAAACGAAAGTTGTC (((.(((....)))))) | 48.2 | -29.1 |
| GAATGCGAAAGCATCTTC ((((((....)))..))) | 53 | -23.4 |
| GGGGGATCGAAAGATCCC (((..(((....)))))) | 59.9 | -8.42 |
| GATCGATTCTCGATC ((((((...)))))) | 53.3 | -38.8 |
| GATCCATGTCTGGATC ((((((....)))))) | 50.5 | -40.9 |
| GATCGCCGAGCGATC ((((((...)))))) | 67.3 | -32.5 |
| GTCGCCGCGAAAGCGGAC (((..(((....)))))) | 32.8 | -6.08 |
| CGGAAACGGAAACGTCCG (((..(((....)))))) | 41.1 | -22.9 |
| GGGTTCGAAAGAATCCCC ((((((....)))..))) | 50.6 | -15.9 |
| GAACAAGGAAACCTGTTC (((((.(....).))))) | 37.3 | -25.7 |
| GCACGGCGAAAGCCCGGC ((..(((....)))..)) | 50.1 | -15.4 |
| GGAGCCGCGAAAGCGTCC (((..(((....)))))) | 30.7 | -10.9 |
| GGTTTGGGAAACCAAGCC ((.((((....)))).)) | 49.9 | -33.5 |
| GCGCCAGGAAACCGGCAC (.(((.(....).))).) | 37.4 | -16.6 |
| GATCCCACACGGGATC ((((((....)))))) | 63.1 | -43.7 |

| Sequence | Tm [1] [°C] | folding enthalpy [2] [kcal/mol] |
| --- | --- | --- |
| GGCAACGGAAACGCTGCC ((((.((....)).)))) | 53.6 | -41.8 |
| GGCAACGAAAGTTTCGCC ((((((....)))..))) | 41.8 | -19 |
| GCATTCGGAAACGGATGC ((((.((....)).)))) | 54 | -36.9 |
| GTAAGTGGAAACACTCAC ((.((((....)))).)) | 32.7 | -15.4 |
| GCGGTTGGAAACAGTCGC (((..((....))..))) | 44.2 | -25.3 |
| GCACGTGGAAACACATGC (((.(((....))).))) | 45.1 | -31.9 |
| GGGGTTGCGAAAGCACCC (((..(((....)))))) | 59.5 | -19 |
| CGATCGGAAACGAATCG ((((((....))).))) | 46 | -34.7 |
| GTTCTAGGAAACTAGGAC ((.((((....)))).)) | 39.7 | -28.5 |
| GCAGGGCGAAAGCTCAGC ((.(.((....)).).)) | 48.3 | -18.4 |
| GATCAGGGAAACCTGGTC ((.((((....)))).)) | 47.4 | -29.2 |
| GGATATGGAAACATATCC (((((((....))))))) | 54.7 | -47 |
| GACGGCGGAAACGCCACC (..((((....))))..) | 26.9 | -9.98 |
| CAGCGGAAACGCTG (((((....))))) | 69.3 | -20.8 |
| GATCATGGAATGATC ((((((...)))))) | 56.5 | -39.3 |
| GCTAACGGAAACGTTAAC (.(((((....))))).) | 34.8 | -16.1 |
| GACCTCGGAAACGAAGTC (((.(((....))).))) | 34.7 | -24.9 |
| GGGCTCGAAAGAGGCCC ((((((....))).))) | 69 | -14.3 |
| GGCTGGCGAAAGCCCGCC (((.(((....))).))) | 63 | -22.6 |
| GGCGCATCGAAAGATGCC (((..(((....)))))) | 45.2 | -9.42 |
| GCGCGCGAAAGCGACCGC ((((((....)))..))) | 54.3 | -16.8 |
| GACTGACGAAAGTCGGTC (((.(((....))).))) | 62 | -37.2 |
| GGACACGAAAGTGCCTCC ((((((....)))..))) | 42.1 | -16.7 |

| Sequence | Tm [1] [°C] | folding enthalpy [2] [kcal/mol] |
| --- | --- | --- |
| GAATCCGAAAGGAGTTC ((((((....))).))) | 35.3 | -15.9 |
| GACCGAGGAAACTTGGTC ((((.((....)).)))) | 50.1 | -32.5 |
| GATTTTGGAAACGAAATC (((((.(....).))))) | 39.6 | -34.9 |
| GTCAGGGGAAACCCTGAC (((((((....))))))) | 65.1 | -41.9 |
| GGTACTCCGAAAGGAACC (((..(((....)))))) | 25.4 | -9.52 |
| GTTTACCGAAAGGTAAC (((.(((....)))))) | 44.2 | -12.7 |
| GTCTGTTCGAAAGAAGAC (((..(((....)))))) | 26.4 | -23 |
| GTATACGGAAACGTATAC (((((((....))))))) | 55.9 | -44.8 |
| GATCGTCATAACGATC ((((((....)))))) | 55 | -38.8 |
| GCGGGAGGAAACTTCCGC ((((.((....)).)))) | 58.6 | -40.1 |
| GGGGATCGAAAGATGCCC (((.(((....))).))) | 59.4 | -48.8 |
| GTTGATGGAAACATCAAC (((((((....))))))) | 57.7 | -46.2 |
| GCAGGACGAAAGTCATGC (((.(((....))).))) | 66.3 | -37.9 |
| GATCTGTTCTCAGATC ((((((....)))))) | 51.5 | -41.3 |
| GTCACCGGAAACGGTGGC (.(((((....))))).) | 63.5 | -29.4 |
| GCCGAGAAATCGGC (((((....))))) | 64.8 | -28.4 |
| GCTGTCGAAAGACGAGC ((((((....))).))) | 54.1 | -25.6 |
| GCACAGCGAAAGCCATGC (((..((....))..))) | 38 | -11.9 |
| GCGAAACCGAAAGGTCGC (((..(((....)))))) | 54.4 | -29.9 |
| GCGTCCGACGC ((((...)))) | 53.9 | -27.1 |
| GCCCCAGGAAACTGGAGC ((.((((....)))).)) | 46.7 | -25.3 |
| GGGGTTGGAAACAACTCC ((.((((....)))).)) | 51.3 | -37.5 |
| GCTGCACGAAAGTGAAGC (((.(((....))).))) | 60.5 | -36 |

| Sequence | Tm [1] [°C] | folding enthalpy [2] [kcal/mol] |
| --- | --- | --- |
| GATCCGCGAAAGCGTATC (((.(((....))).))) | 43.4 | -18.4 |
| GCAGTCGAAAGACTCTGC ((((((....)))..))) | 41.8 | -16.1 |
| GATCAGTCTCTGATC ((((((...)))))) | 50.7 | -40.3 |
| GTGGGCGGAAACGCTCGC (.(.(((....))).).) | 49.9 | -21.3 |
| GCCGCGCGAAAGCATGGC (((..((....))..))) | 60.1 | -26.7 |
| GTACGTGGAAACGTGTAC ((((..(....)..)))) | 37.4 | -12.3 |
| GGCAGCGAAAGCTTTGCC ((((((....)))..))) | 51.6 | -18.1 |
| GGTTCGGGAAACTGAGCC ((.((.(....).)).)) | 39.3 | -27.1 |
| CGTAGCGGAAACGCACG (((.(((....)))))) | 53.1 | -22.2 |
| GAGGCGGGAAACCACCCC (.((.((....)).)).) | 27.8 | -13.6 |
| GACCTGGGAAACTAGGTC (((((.(....).))))) | 50.1 | -42.5 |
| GGTCACCCGAAAGGGACC (((..(((....)))))) | 48.6 | -17.7 |
| GCCGACGAAAGTCAGGC ((((((....))).))) | 64.1 | -39.5 |
| GTCAACGAAAGTTTCGAC ((((((....)))..))) | 26.6 | -14.3 |
| GCGATAGGAAACTATCGC (((((((....))))))) | 65.9 | -57.2 |
| GTCATCGAAAGATACGAC ((((((....)))..))) | 35 | -20.9 |
| GATCCCATAAGGGATC ((((((....)))))) | 63.9 | -39.4 |
| GCGGGTTTCCGC ((((....)))) | 59.2 | -28.2 |
| GCGATCGGAAACGGTTGC ((.(.((....)).).)) | 44.9 | -29.6 |
| GAGCCAGCGAAAGCTCTC (((..(((....)))))) | 34.8 | -10.3 |
| GGAATCCGAAAGGATCC (((.(((....)))))) | 50 | -19.6 |
| GCAAAGGGAAACCTTTGC (((((((....))))))) | 64.1 | -45.1 |
| GATCAGCCTCTGATC ((((((...)))))) | 47.9 | -38.5 |

— the array DNA melting data of Ke et al. (doi:10.1101/2024.01.08.574731)
